pEC50: −log10 of the molar value. Residues, ends and D or L forms follow the SMILES beside them. *: point of attachment. X1 = CC1(C)N(O)C(c2ccc(OCC(=O)*)cc2)=[N+]([O-])C1(C)C
Tests used:
[1] = test system: Rattus norvegicus; assay: Thrombolytic activity (10.0 umol/kg) expressed as the reduction of thrombus mass determined in male wistar rats; format: functional
Method in brief: (§1)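 Male Wistar rats (200–300 g) were anesthetized with pentobarbital sodium (80.0 mg/kg i.p.). A steel helix was left for 15 min in 1.0 mL of carotid blood, then weighed. It was placed in a heparin-filled (50 IU/mL) polyethylene shunt into the left jugular vein. Heparin and then the test agent were injected through the shunt. Blood circulated 90 min, the helix was reweighed, and thrombus mass reduction was recorded (ANOVA).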

[2] = test system: PC-12; assay: Free radical scavenging activity of compound (12.5 uM) evaluated against hydrogen peroxide in PC12 cells; format: functional, cell-based; settings: Rattus norvegicus
Method in brief: (§2)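 PC12 cells were grown in DMEM with 10% heat-inactivated horse serum, 5% FBS and 1.0 mM pyruvate at 37 °C and 5% CO₂. Cells were seeded at 20 000/well on poly-L-lysine and attached 24 h, then pretreated 1 h with 12.5–200 µM compound. Insults were: NO, 2 mM nitroprusside for 2 h, then 14 h in fresh medium; H₂O₂, 1 mM for 1 h; OH, 1 mM H₂O₂/30 µM Fe(II) for 1 h. Survival was read by MTT.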

[3] = organism: Rattus norvegicus; assay: Concentration of compound (1 uM) required to inhibit acetylcholine-induced vasorelaxation of rat aortic strip relative to control; format: functional, Aorta
[4] = organism: Oryctolagus cuniculus; assay: Fibrinolytic activity (0.8 ug) determined in fibrinogen-agarose mixture coagulated with […] of thrombin; format: functional
Method in brief: (§3)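 Plates were cast from equal volumes of 0.3% rabbit fibrinogen and 0.95% agarose, both in 50 mM sodium barbiturate buffer (pH 7.8), clotted with thrombin (100 IU/mL) and held 30 min at 4 °C. Wells 5 mm across were punched and loaded with 30 µL of saline, urokinase or test agent. Fibrinolysis was expressed as lysis area.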

[5] = organism: Oryctolagus cuniculus; assay: Effect (0.8 ug) on euglobulin clot lysis time determined using rabbit euglobulin; format: functional
Method in brief: (§4)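 Rabbit plasma was diluted 1:20 in distilled water and precipitated at pH 5.7 with 0.25% acetic acid for 30 min at 4 °C. It was spun at 2000g for 15 min, and the euglobulin pellet was resuspended to the original plasma volume in 50 mM sodium barbiturate buffer (pH 7.8; 1.66 mM CaCl₂, 0.68 mM MgCl₂, 93.96 mM NaCl). Saline, urokinase or test agent was added to the clots, and time to clot lysis was read in a microplate.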

[6] = test system: PC-12; assay: Free radical scavenging activity of compound (12.5 uM) evaluated against nitric oxide in PC12 cells; format: functional, cell-based; settings: Rattus norvegicus; method in brief: as §2
[7] = test system: PC-12; assay: Free radical scavenging activity of compound (12.5 uM) evaluated against OH in PC12 cells; format: functional, cell-based; settings: Rattus norvegicus; method in brief: as §2
[8] = organism: Oryctolagus cuniculus; assay: Fibrinolytic activity (1.4 ug) determined in fibrinogen-agarose mixture coagulated with […] of thrombin; format: functional; method in brief: as §3
[9] = organism: Rattus norvegicus; assay: Concentration of compound (1 umol/L) required to inhibit acetylcholine-induced vasorelaxation of rat aortic strip relative to control; format: functional, Aorta
[10] = organism: Oryctolagus cuniculus; assay: Effect (1.4 ug) on euglobulin clot lysis time determined using rabbit euglobulin; format: functional; method in brief: as §4
[11] = organism: Oryctolagus cuniculus; assay: Fibrinolytic activity (1.3 ug) determined in fibrinogen-agarose mixture coagulated with […] of thrombin; format: functional; method in brief: as §3
[12] = organism: Oryctolagus cuniculus; assay: Effect (1.3 ug) on euglobulin clot lysis time determined using rabbit euglobulin; format: functional; method in brief: as §4
[13] = organism: Oryctolagus cuniculus; assay: Fibrinolytic activity (1.5 ug) determined in fibrinogen-agarose mixture coagulated with […] of thrombin; format: functional; method in brief: as §3
[14] = organism: Oryctolagus cuniculus; assay: Effect (1.5 ug) on euglobulin clot lysis time determined using rabbit euglobulin; format: functional; method in brief: as §4
[15] = organism: Oryctolagus cuniculus; assay: Fibrinolytic activity (0.4 ug) determined in fibrinogen-agarose mixture coagulated with […] of thrombin; format: functional; method in brief: as §3
[16] = test system: PC-12; assay: Free radical scavenging activity of compound (25 uM) evaluated against hydrogen peroxide in PC12 cells; format: functional, cell-based; settings: Rattus norvegicus; method in brief: as §2
[17] = test system: PC-12; assay: Free radical scavenging activity of compound (25 uM) evaluated against […] in PC12 cells; format: functional, cell-based; settings: Rattus norvegicus
[18] = test system: PC-12; assay: Free radical scavenging activity of compound (25 uM) evaluated against OH in PC12 cells; format: functional, cell-based; settings: Rattus norvegicus; method in brief: as §2
[19] = organism: Oryctolagus cuniculus; assay: Effect (0.6 ug) on euglobulin clot lysis time determined using rabbit euglobulin; format: functional; method in brief: as §4
[20] = organism: Oryctolagus cuniculus; assay: Fibrinolytic activity (0.2 ug) determined in fibrinogen-agarose mixture coagulated with […] of thrombin; format: functional; method in brief: as §3
[21] = test system: Rattus norvegicus; assay: Thrombolytic activity (15.0 umol/kg) expressed as the reduction of thrombus mass determined in male wistar rats; format: functional; method in brief: as §1
[22] = organism: Oryctolagus cuniculus; assay: Effect (1.1 ug) on euglobulin clot lysis time determined using rabbit euglobulin; format: functional; method in brief: as §4
[23] = organism: Rattus norvegicus; assay: Concentration of compound (0.1 umol/L) required to inhibit acetylcholine-induced vasorelaxation of rat aortic strip relative to control; format: functional, Aorta
[24] = organism: Oryctolagus cuniculus; assay: Effect (2.2 ug) on euglobulin clot lysis time determined using rabbit euglobulin; format: functional; method in brief: as §4
[25] = test system: Rattus norvegicus; assay: Thrombolytic activity (5.0 umol/kg) expressed as the reduction of thrombus mass determined in male wistar rats; format: functional; method in brief: as §1
[26] = organism: Rattus norvegicus; assay: Concentration of compound (0.01 umol/L) required to inhibit acetylcholine-induced vasorelaxation of rat aortic strip relative to control; format: functional, Aorta
[27] = organism: Oryctolagus cuniculus; assay: Effect (2.1 ug) on euglobulin clot lysis time determined using rabbit euglobulin; format: functional; method in brief: as §4
[28] = test system: PC-12; assay: Free radical scavenging activity of compound (50 uM) evaluated against OH in PC12 cells; format: functional, cell-based; settings: Rattus norvegicus; method in brief: as §2
[29] = test system: PC-12; assay: Free radical scavenging activity of compound (50 uM) evaluated against hydrogen peroxide in PC12 cells; format: functional, cell-based; settings: Rattus norvegicus; method in brief: as §2
[30] = test system: PC-12; assay: Free radical scavenging activity of compound (50 uM) evaluated against […] in PC12 cells; format: functional, cell-based; settings: Rattus norvegicus
[31] = organism: Oryctolagus cuniculus; assay: Fibrinolytic activity (0.7 ug) determined in fibrinogen-agarose mixture coagulated with […] of thrombin; format: functional; method in brief: as §3
[32] = test system: Rattus norvegicus; assay: Thrombolytic activity (1 umol/kg) expressed as the reduction of thrombus mass determined in male wistar rats; format: functional; method in brief: as §1
[33] = test system: PC-12; assay: Free radical scavenging activity of compound (200 uM) evaluated against hydrogen peroxide in PC12 cells; format: functional, cell-based; settings: Rattus norvegicus; method in brief: as §2
[34] = organism: Oryctolagus cuniculus; assay: Effect (2.3 ug) on euglobulin clot lysis time determined using rabbit euglobulin; format: functional; method in brief: as §4
[35] = test system: PC-12; assay: Free radical scavenging activity of compound (200 uM) evaluated against […] in PC12 cells; format: functional, cell-based; settings: Rattus norvegicus
[36] = test system: PC-12; assay: Free radical scavenging activity of compound (200 uM) evaluated against OH in PC12 cells; format: functional, cell-based; settings: Rattus norvegicus; method in brief: as §2
[37] = test system: Rattus norvegicus; assay: Thrombolytic activity (10 umol/kg) expressed as the reduction of thrombus mass determined in male wistar rats; format: functional; method in brief: as §1
[38] = test system: Rattus norvegicus; assay: Thrombolytic activity (5 umol/kg) expressed as the reduction of thrombus mass determined in male wistar rats; format: functional; method in brief: as §1
[39] = test system: Rattus norvegicus; assay: Thrombolytic activity (20 000 IU/kg) expressed as the reduction of thrombus mass determined in male wistar rats; format: functional, organism-based; method in brief: as §1
[40] = organism: Oryctolagus cuniculus; assay: Effect (5 IU) on euglobulin clot lysis time determined using rabbit euglobulin; format: functional; method in brief: as §4
[41] = organism: Oryctolagus cuniculus; assay: Fibrinolytic activity (5 IU)) determined in fibrinogen-agarose mixture coagulated with […] of thrombin; format: functional; method in brief: as §3

CC1(C)N(O)C(c2ccc(OCC(=O)O)cc2)=[N+]([O-])C1(C)C gave a Reduction [1] of 15.89 mg, a pEC50 [2] of 4.52 and an Inhibition [3] of 99.2%. For the same molecule, the Lysis area [4] was 23.96 mm.mm, the ECLT [5] was 218.56 min and the pEC50 [6] was 4.04. It also gave a pEC50 [7] of 4.00.
For C[C@H](N)C(=O)N[C@@H](CCCN=C(N)N)C(=O)N1CCC[C@H]1C(=O)N[C@@H](C)C(=O)N[C@@H](CCCCN)C(=O)O (H-ARPAK-OH), the Reduction [1] was 18.54 mg, the Lysis area [8] was 212.78 mm.mm and the Inhibition [9] was 9.5%. It also gave an ECLT [10] of 96.38 min.
C[C@H](NC(=O)[C@@H]1CCCN1C(=O)[C@H](CCCN=C(N)N)NC(=O)CN)C(=O)N[C@@H](CCCCN)C(=O)O (H-GRPAK-OH) was tested, and the Reduction [1] was 25.82 mg, the Lysis area [11] was 230.54 mm.mm and the ECLT [12] was 91.09 min. It also gave an Inhibition [9] of 9.2%.
C[C@H](NC(=O)[C@@H]1CCCN1C(=O)[C@H](CCCN=C(N)N)NC(=O)[C@@H](N)CCC(N)=O)C(=O)N[C@@H](CCCCN)C(=O)O (H-QRPAK-OH) gave a Reduction [1] of 21.17 mg, a Lysis area [13] of 223.99 mm.mm and an ECLT [14] of 93.01 min. For the same molecule, the Inhibition [9] was 8.9%.
Work on C[C@H](NC(=O)COc1ccc(C2=[N+]([O-])C(C)(C)C(C)(C)N2O)cc1)C(=O)N[C@@H](CCCN=C(N)N)C(=O)N1CCC[C@H]1C(=O)N[C@@H](C)C(=O)N[C@@H](CCCCN)C(=O)O (X1-ARPAK-OH) yielded a Reduction [1] of 19.91 mg, a Lysis area [15] of 194.54 mm.mm and a pEC50 [16] of 4.55. The pEC50 [17] was 4.05, the pEC50 [18] was 4.01 and the Lysis area [4] was 215.23 mm.mm. The ECLT [19] was 145.61 min, the Lysis area [20] was 172.33 mm.mm and the Reduction [21] was 26.88 mg. The ECLT [22] was 123.32 min, the Inhibition [23] was 78.6% and the Inhibition [9] was 92.9%. It also gave an ECLT [24] of 104.12 min, a Reduction [25] of 16.27 mg and an Inhibition [26] of 66.8%.
Molecule C[C@H](NC(=O)[C@@H]1CCCN1C(=O)[C@H](CCCN=C(N)N)NC(=O)CNC(=O)COc1ccc(C2=[N+]([O-])C(C)(C)C(C)(C)N2O)cc1)C(=O)N[C@@H](CCCCN)C(=O)O (X1-GRPAK-OH) has an ECLT [27] of 105.01 min, a Reduction [1] of 19.7 mg and a Lysis area [15] of 196.87 mm.mm. For the same molecule, the pEC50 [28] was 4.02, the ECLT [19] was 147.22 min and the Lysis area [20] was 175.04 mm.mm. For the same molecule, the pEC50 [29] was 4.60, the Reduction [21] was 26.64 mg and the ECLT [22] was 126.51 min. It also gave an Inhibition [23] of 80.9%, an Inhibition [9] of 96% and a pEC50 [30] of 4.03. For the same molecule, the Reduction [25] was 16.34 mg, the Lysis area [31] was 217.35 mm.mm and the Inhibition [26] was 69.3%.
C[C@H](NC(=O)[C@@H]1CCCN1C(=O)[C@H](CCCN=C(N)N)NC(=O)[C@H](CCC(N)=O)NC(=O)COc1ccc(C2=[N+]([O-])C(C)(C)C(C)(C)N2O)cc1)C(=O)N[C@@H](CCCCN)C(=O)O (X1-QRPAK-OH) was tested, and the Reduction [32] was 16.4 mg, the Lysis area [15] was 215.12 mm.mm and the pEC50 [33] was 4.13. It also gave a Lysis area [4] of 230.15 mm.mm, an ECLT [19] of 136 min and a Lysis area [20] of 195.38 mm.mm. The ECLT [34] was 100.09 min, the ECLT [22] was 117.96 min and the Inhibition [23] was 80.1%. The pEC50 [35] was 4.04, the Inhibition [9] was 95.6% and the pEC50 [36] was 4.03. For the same molecule, the Reduction [37] was 28.85 mg, the Reduction [38] was 20.43 mg and the Inhibition [26] was 68.3%.
UROKINASE showed a Reduction [39] of 25.4 mg, an ECLT [40] of 126 min and a Lysis area [41] of 224 mm.mm.

From ChEMBL document CHEMBL1145150, “Synthesis and biological activity of nitronyl nitroxide containing peptides” (J Med Chem, 2005)
